PREPL inh = inhibits the human prolyl oligopeptidase-like enzyme | recombinant PREPL, fluorescence polarization activity-based probe | inhibition, % at 5.96 µM | AID 2751 | Q4J6C6 | actives 0.68% (n = 320,000);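 further: 0% = enzyme with DMSO and 100% = wells lacking enzyme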
ASAP1 GAP inh = blocks human ASAP1-stimulated Arf1 GTP hydrolysis; AID 624377; GDP FP detection; actives 0.19% (n = 360,000); Q9ULH1; inhibition, % at 16.5 µM; in the data active means inhibition above about 25%;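 further: 0% = vehicle with enzyme and substrate and 100% = no enzyme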
ARFGAP1 inh = inhibits rat ARF GTPase activating protein 1 | inhibition, % at 16.5 µM | actives 0.26% (n = 360,000) | Arfgap1-stimulated ARF1 GTP hydrolysis, GDP FP detection;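 active means inhibition above a per-plate limit, mean inhibition of low control wells plus 3 SD, cut at about 25% in these data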;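 further: 0% = DMSO wells with enzyme and 100% = wells lacking Arfgap1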
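material = rat Arfgap1 catalytic domain, aa 1-136 | also added = human ARF1(Δ1-17)-GTP substrate | compound dosing = one concentration, 16.5 µM, DMSO 1.26% | times = GTP hydrolysis reaction 2 h at 25 °C | measured by = FP, GDP Alexa 633 tracer displaced from anti-GDP antibody, 620/688 nm | evaluation = percent inhibition of Arfgap1-stimulated GTP hydrolysis | replication = single well per compound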
IDE cell inh = inhibits human insulin-degrading enzyme in HEK cells; AID 434962; FAbetaB cleavage, fluorescence polarization; P14735; actives 0.41% (n = 320,000); inhibition, % at 5.59 µM;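 active means percent inhibition above the average of all tested compounds plus 3 SD, set per screening campaign, cut at about 16% in these data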;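 further: IDE supplied by intact live HEK cells; FP after avidin binding of uncleaved biotin substrate so inhibition keeps polarization high; 0% = DMSO wells and 100% = 60 µM reference IDE inhibitor Ii1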
Target sequence (P14735 whole entry, looked up): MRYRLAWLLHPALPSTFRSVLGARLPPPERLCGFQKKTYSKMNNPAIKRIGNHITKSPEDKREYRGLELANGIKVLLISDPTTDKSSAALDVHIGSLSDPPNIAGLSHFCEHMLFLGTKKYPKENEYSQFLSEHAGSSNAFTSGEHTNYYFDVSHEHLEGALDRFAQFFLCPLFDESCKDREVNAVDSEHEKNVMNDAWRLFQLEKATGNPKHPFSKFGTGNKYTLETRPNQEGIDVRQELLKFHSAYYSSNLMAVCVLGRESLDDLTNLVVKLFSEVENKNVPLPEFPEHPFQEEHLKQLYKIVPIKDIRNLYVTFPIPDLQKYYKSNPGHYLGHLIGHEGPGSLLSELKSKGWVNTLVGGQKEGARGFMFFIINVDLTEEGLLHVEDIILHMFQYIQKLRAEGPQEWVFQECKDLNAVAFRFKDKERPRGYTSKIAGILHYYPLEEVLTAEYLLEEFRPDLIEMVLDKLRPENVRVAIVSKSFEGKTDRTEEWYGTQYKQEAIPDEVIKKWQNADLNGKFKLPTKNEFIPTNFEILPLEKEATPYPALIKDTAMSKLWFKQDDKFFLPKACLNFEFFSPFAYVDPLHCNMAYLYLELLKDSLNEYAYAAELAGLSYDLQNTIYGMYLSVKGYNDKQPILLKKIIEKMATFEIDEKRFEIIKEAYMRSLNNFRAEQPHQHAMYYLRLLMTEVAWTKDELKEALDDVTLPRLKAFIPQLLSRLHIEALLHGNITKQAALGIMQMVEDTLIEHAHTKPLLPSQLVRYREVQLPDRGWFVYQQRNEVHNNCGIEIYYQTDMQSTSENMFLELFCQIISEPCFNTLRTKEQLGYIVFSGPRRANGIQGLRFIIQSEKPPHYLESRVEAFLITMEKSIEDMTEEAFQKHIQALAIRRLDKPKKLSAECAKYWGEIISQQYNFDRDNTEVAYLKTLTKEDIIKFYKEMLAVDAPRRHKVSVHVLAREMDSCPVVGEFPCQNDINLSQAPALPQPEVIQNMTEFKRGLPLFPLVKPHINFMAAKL
IDE act = boosts human insulin-degrading enzyme activity in HEK cells. P14735. FAbeta-B cleavage, fluorescence polarization; 0% vehicle, 100% cell-free pure enzyme wells. activation, % at 5.96 µM. actives 0.073% (n = 340,000). AID 493087;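 active means activation above the mean of all tested compounds plus 3 SD, set per screening campaign, cut at about 17% in these data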
PREPL inh cf = confirmation of human PREPL enzyme inhibitors; recombinant PREPL, fluorescence polarization activity probe; shares compounds with PREPL inh; actives 67% (n = 2,000); inhibition, % at 5.96 µM; AID 2803;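 further: 0% = protein with DMSO and 100% = wells lacking protein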
* hit, by the source's call; · = not tested or not shown. In the library only some 1.2% were active in any assay of this set; here they are far more common. Unless noted, no stated cut-off is given here; in the data, active means inhibition above about 43%; inactive means the rest.

SMILES	PREPL inh	ASAP1 GAP inh	ARFGAP1 inh	IDE cell inh	IDE act	PREPL inh cf
CC(CN1C(C)CCCC1C)OC(=O)c1ccccc1F (configuration not stated)	-12	-1	-1	2	3	·
O=C(NCc1ccccc1)[C@@H]1CCCN1C(=O)[C@H]1CCCN1C(=O)c1ccccc1Cl	·	-2	-3	·	·	·
COCCN1CCCC(CNCc2cn(C)nc2-c2ccc(Oc3ccccc3)cc2)C1 (configuration not stated)	43*	-6	5	3	2	32
CCOc1ccc(N2C(=O)C(C)CNC2=S)cc1 (configuration not stated)	·	8	12	·	7	·
NNC(=O)c1oc2nc(-c3cccs3)cc(-c3ccco3)c2c1N	62*	1	18	4	-11	65*
COC(=O)c1sccc1-c1ccc(/C=N/OC(=O)c2ccccc2)o1	43*	-12	-9	6	7	38
Cc1ccc(Nc2nc(-c3cccnc3)nc3ccccc23)cc1	4	15	6	-1	-8	·
COc1cc(/C=N/NC(=O)c2cc3c(ccc4ccccc43)o2)cc(OC)c1O	23	4	-6	5	-7	·
COc1ccc(N2CCN(c3oc(-c4ccco4)nc3C#N)CC2)cc1	44*	1	-3	3	0	35
O=C(NCc1cccc2ccsc12)c1cccs1	7	9	-9	-2	0	·
CCCCN1C(=N)N([C@@H](C)CN2CCC[C@H]2CN2C(N)=NC[C@H]2CC(C)C)C[C@H]1[C@H](C)CC	47*	4	13	1	-3	41
Cc1ccc(Cc2c(C)nc3nc(SCC(=O)NCCCN4CCCCCC4)nn3c2C)cc1	53*	10	6	-4	·	42
CCC(C(=O)OCc1csc(CC(=O)Nc2ccccc2C)n1)c1ccccc1 (configuration not stated)	-13	-8	7	-5	2	·
COc1ccccc1CN=Cc1[nH]c2ccc(Br)c(Cl)c2c1O	-1	-10	-9	0	-4	·
O=C1OC[C@@H]2CCCN2C(=O)[C@@H](CC(=O)N(CCO)Cc2ccccc2)C/C=C\C[C@H]1Cc1ccc(F)cc1	53*	0	9	1	1	40
CCOc1ccc2[nH]c3c(N4CCc5ccccc5C4)ncnc3c2c1	54*	5	-6	28*	·	65*
CC(C)(C)OC(=O)N[C@@H](C(=O)OC(C)(C)C)c1ccc2c(c1)OCO2	1	13	-2	3	4	·
CC(=O)N1N=C(c2ccco2)CC1c1cc2ccc(C)cc2nc1Cl (configuration not stated)	18	7	5	-1	-6	·
Cc1ccc(/C=N/n2c(C)cc(C)c(C#N)c2=O)o1	-6	4	4	6	-3	·
CCN(CC)C(=O)C1=C(C)N(Cc2ccc(C(C)(C)C)cc2)C(=O)C(CC(=O)NC(c2ccccc2)c2ccccc2)C1 (configuration not stated)	·	5	-9	·	·	·
O=C(COC(=O)CCc1c[nH]c2ccccc12)Nc1ccc([N+](=O)[O-])cc1	34	3	6	-1	-4	·
COc1ccc(-c2oc3ccccc3c(=O)c2OC(C)=O)cc1	3	10	1	10	-5	·
CCc1nc2c(OCCOc3ccc(F)cc3)cccn2c1N(C)C(=O)c1ccc(C)cc1	·	-1	1	·	·	·
CCOc1ccccc1CNCC1CCCO1 (configuration not stated)	-4	-1	-7	2	6	·
CC1CCC(C(C)C)C(OC(=O)Cn2c(-c3ccc(Br)cc3)[n+](C)c3ccccc32)C1 (configuration not stated)	49*	-9	-2	-2	2	44*
SMILES	PREPL inh	ASAP1 GAP inh	ARFGAP1 inh	IDE cell inh	IDE act	PREPL inh cf
COC1=CC(=O)c2c(ccc3ncnc(N)c23)C1=O	·	23	14	·	0	·
O=C(COc1ccccc1C(=O)N/N=C\c1ccc(O)c(O)c1)N/N=C/c1ccc(O)c(O)c1	83*	·	·	2	6	32
CCn1c(=O)c(C(=O)Nc2ccc(C)cc2C)c(O)c2ccccc21	47*	·	·	4	7	6
COc1ccc(Cn2nnc3ccccc32)cc1	50*	12	12	2	0	37
CCC(COC)Oc1cc(NCc2ccccc2)c2ncn(C(C)C)c2c1 (configuration not stated)	52*	12	7	-6	-2	9
CC(C)(CNC(=O)c1cc([N+](=O)[O-])ccc1N1CCC(Cc2ccccc2)CC1)N1CCOCC1	45*	-3	11	-5	-6	35

Assay outcomes as filed in PubChem BioAssay.
